In ChEMBL document CHEMBL1156038 (J Med Chem, 2009):
Active and inactive are the calls of the source. The rule behind the calls is not given here.

Key:
Rattus norvegicus [1] = organism: Rattus norvegicus; assay: Inhibition of [3H]adenine binding to adenine 1 receptor in rat brain cortical membrane at 100 uM by liquid scintillation counting; assay type: cell membranes
Summary of the method: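 Aqueous solutions were autoclaved or heated >90 °C for ≥10 min to destroy bacterial binding sites. […] Filtered on GF/B with ice-cold Tris washes, then scintillation counted. Percent inhibition ± SEM.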

[2] = Displacement of [3H]adenine from adenine 1 receptor in HEK293 cells by liquid scintillation counting; assay type: cell-based, Homo sapiens
HEK293 [3] = assay: Selectivity ratio of Ki for adenine 1 receptor in HEK293 cells to Ki for adenine 1 receptor in rat brain cortical membrane; assay type: cell-based
Rattus norvegicus [4] = organism: Rattus norvegicus; assay: Inhibition of [3H]adenine binding to adenine 1 receptor in rat brain cortical membrane at 30 uM by liquid scintillation counting; assay type: cell membranes
1321-N1 [5] = assay: Inhibition of [3H]adenine uptake at rat adenine 1 receptor expressed in human 1321N1 cells at 100 uM after 1 min by liquid scintillation counting; assay type: cell-based
[6] = Agonist activity at rat adenine 1 receptor expressed in human 1321N1 cells assessed as inhibition of isoproterenol-induced [3H]cAMP formation at 250 uM by scintillation counting relative to adenine; assay type: functional
Summary of the method: (§1)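 1321N1 astrocytoma cells stably expressing rat Ade1R (retroviral pLXSN, G418 800 μg/mL), grown on 24-well plates. Cells washed and held 2 h at 37 °C in HBSS pH 7.3. Compound added together with 3 nM isoproterenol for 10 min at 37 °C, then stopped with hot EDTA/Triton lysis. cAMP measured by [3H]cAMP competition with calf adrenal binding protein and filtration, read against a 0–40 pmol standard curve. Result given as % of isoproterenol alone; n = 3.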

HEK293 [7] = assay: Selectivity ratio of Ki for adenine 1 receptor in rat brain cortical membrane to Ki for adenine 1 receptor in HEK293 cells; assay type: cell-based
1321-N1 [8] = assay: Agonist activity at rat adenine 1 receptor expressed in human 1321N1 cells assessed as inhibition of isoproterenol-induced [3H]cAMP formation at 500 uM by scintillation counting; assay type: functional, cell-based; summary of the method: as §1
HEK293 [9] = assay: Inhibition of [3H]adenine binding to adenine 1 receptor in HEK293 cells at 100 uM by liquid scintillation counting; assay type: cell-based; settings: Homo sapiens
1321-N1 [10] = assay: Agonist activity at rat adenine 1 receptor expressed in human 1321N1 cells assessed as inhibition of isoproterenol-induced [3H]cAMP formation at 250 uM by scintillation counting; assay type: functional, cell-based; summary of the method: as §1
Rattus norvegicus [11] = organism: Rattus norvegicus; assay: Inhibition of [3H]adenine binding to adenine 1 receptor in rat brain cortical membrane at 250 uM by liquid scintillation counting; assay type: cell membranes
[12] = Agonist activity at rat adenine 1 receptor expressed in human 1321N1 cells assessed as inhibition of isoproterenol-induced [3H]cAMP formation at 1 uM by scintillation counting; assay type: functional
1321-N1 [13] = assay: Inhibition of [3H]adenine uptake at rat adenine 1 receptor expressed in human 1321N1 cells at 1 mM after 1 min by liquid scintillation counting; assay type: cell-based
[14] = (§2) Agonist activity at rat adenine 1 receptor expressed in human 1321N1 cells assessed as inhibition of isoproterenol-induced [3H]cAMP formation by scintillation counting; assay type: functional, cell-based
1321-N1 [15] = assay: as §2; assay type: functional, cell-based
1321-N1 [16] = assay: Agonist activity at rat adenine 1 receptor expressed in human 1321N1 cells assessed as inhibition of isoproterenol-induced [3H]cAMP formation at 30 uM by scintillation counting; assay type: functional, cell-based; summary of the method: as §1
1321-N1 [17] = assay: Activity at rat adenine 1 receptor expressed in human 1321N1 cells assessed as complete inhibition of cAMP formation at 250 uM; assay type: cell-based; summary of the method: as §1
[18] = Agonist activity at rat adenine 1 receptor expressed in human 1321N1 cells assessed as inhibition of isoproterenol-induced [3H]cAMP formation at 50 uM by scintillation counting relative to adenine; assay type: functional; summary of the method: as §1
1321-N1 [19] = assay: Antagonist activity at rat adenine 1 receptor expressed in human 1321N1 cells assessed as change in adenine IC50 for inhibition of isoproterenol-induced [3H]cAMP formation at 10 uM by scintillation counting; assay type: functional, cell-based
Summary of the method: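 Retrovirally transduced 1321N1 astrocytoma cells stably expressing rat Ade1R, 24-well culture, washed and preincubated in Hepes-buffered HBSS pH 7.3, 2 h, 37 °C. […] Hot EDTA/Triton lysis. cAMP measured by competition with [3H]cAMP for calf adrenal binding protein, filtered, scintillation counting.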

| Structure (SMILES) | inhibition (Rattus norvegicus [1]) | Ki [2] | Ratio Ki (HEK293 [3]) | other results |
| --- | --- | --- | --- | --- |
| Nc1ncnc2c1N=CC2 | 39% | – | – | – |
| Nc1[nH]ccc2ncnc1-2 | – | 6.68 µM | 1 | – |
| Nc1nc(Cl)nc2c1ncn2[C@@H]1O[C@H](CO)[C@@H](O)[C@H]1O | 1% | – | – | – |
| Nc1ncnc2c1ncn2Cc1ccccc1 | 15% | – | – | – |
| CCCCC(CC)n1cnc2c(N)ncnc21 (stereo not drawn) | 12% | – | – | – |
| CCSc1nc2c(N)ncnc2[nH]1 | – | – | – | inhibition (Rattus norvegicus [4]): 0% |
| Nc1ncnc2[nH]ccc12 | 21% | – | – | – |
| CN(C)c1nc2c(N)ncnc2[nH]1 | – | 34.1 µM | 14.8 | inhibition (1321-N1 [5]): Active; inhibition at 250 µM ([6]; Rattus norvegicus, 1321-N1): 137% |
| Nc1[nH]cnc2nc(NCc3ccccc3)nc1-2 | – | 32.9 µM | 4.9 | – |
| CCOc1ncnc2c1ncn2C1CCCCC1 | -1% | – | – | – |
| Nc1ncnc2[nH]c(O)nc12 | – | 110 µM | 4.1 | – |
| Nc1ncnc2c1ncn2CCC(=O)O | – | 18.5 µM | 0.9 | – |
| CSc1nc2c(N)ncnc2[nH]1 | – | – | – | inhibition (Rattus norvegicus [4]): 10% |
| Nc1nc2[nH]cnc(N)c-2n1 | – | 0.0341 µM | 0.005 | Ratio Ki (HEK293 [7]): 190; inhibition (1321-N1 [5]): Active; inhibition (1321-N1 [8]): Active |
| O=c1[nH]cnc2cc[nH]c12 | 0% | – | – | – |
| CCn1cnc2c(N)nc(Cl)nc21 | 1% | – | – | – |
| Nc1nc(OCCC2CCCCC2)nc2[nH]cnc12 | -5% | – | – | – |
| Nc1ncnc2c1ncn2CCc1ccccc1 | – | 100 µM | 2 | inhibition (HEK293 [9]): 57% |
| Nc1ncnc2c1ncn2CCN1CCOCC1 | – | 5.49 µM | 1.8 | inhibition (1321-N1 [5]): Active; inhibition (1321-N1 [10]): Active |

| Structure (SMILES) | inhibition (Rattus norvegicus [1]) | Ki [2] | Ratio Ki (HEK293 [3]) | other results |
| --- | --- | --- | --- | --- |
| NCCCNc1ncnc2[nH]cnc12 | 49% | – | – | – |
| CCn1cnc2c(NC3CCCC3)ncnc21 | 5% | – | – | – |
| Nc1ncnc2c1ncn2CCc1ccncc1 | – | > 100 µM | – | inhibition (Rattus norvegicus [11]): 46%; inhibition (HEK293 [9]): 44% |
| Nc1nc(Cl)nc2c1ncn2[C@H]1C[C@H](O)[C@@H](CO)O1 | 9% | – | – | – |
| CC(C)(C)OC(=O)NCCNc1ncnc2[nH]cnc12 | 21% | – | – | – |
| Nc1ncnc2[nH]c(-c3cccc(C(F)(F)F)c3)nc12 | 23% | – | – | – |
| Nc1ncnc2c1ncn2CCc1cccnc1 | – | > 100 µM | 1.3 | inhibition (HEK293 [9]): 41% |
| CCn1cnc2c(N)nc(OCCc3ccccc3)nc21 | 7% | – | – | – |
| Nc1ncnc2c1ncn2CCN1CCNCC1 | – | > 100 µM | – | inhibition (Rattus norvegicus [11]): 28%; inhibition (HEK293 [9]): 0% |
| Nc1[nH]cnc2ncnc1-2 [ADENINE] | – | 0.0471 µM | – | inhibition at 1 µM [12]: 35%; inhibition (1321-N1 [13]): Active; IC50 [14]: 0.00829 µM; Activity (1321-N1 [15]): Dose-dependent effect |
| NCCNc1ncnc2[nH]cnc12 | 58% | – | – | – |
| NNc1ncnc2[nH]cnc12 | – | 17.5 µM | 13 | – |
| CC(C)(C)OC(=O)NCCCNc1ncnc2[nH]cnc12 | 46% | – | – | – |
| Nc1nc(OCCc2ccccc2)nc2[nH]cnc12 | 24% | – | – | – |
| Nc1ncnc2[nH]c(N3CCCCC3)nc12 | – | 31.7 µM | 8.1 | inhibition (1321-N1 [16]): Active; inhibition (1321-N1 [5]): Active; inhibition (1321-N1 [17]): Active |
| Nc1ncnc2[nH]c(Sc3ccccc3)nc12 | – | – | – | inhibition (Rattus norvegicus [4]): 0% |
| ONc1ncnc2[nH]cnc12 | – | 9.53 µM | 19 | inhibition (1321-N1 [5]): Active; Efficacy [18]: 51% |
| CCn1cnc2c(N)nc(NCCc3ccccc3)nc21 | 3% | – | – | – |
| CCn1cnc2c(OCCc3ccccc3)ncnc21 | 4% | – | – | – |

| Structure (SMILES) | inhibition (Rattus norvegicus [1]) | Ki [2] | Ratio Ki (HEK293 [3]) | other results |
| --- | --- | --- | --- | --- |
| Nc1ncnc2[nH]c(N3CCNCC3)nc12 | – | 27.4 µM | 8.4 | Activity (1321-N1 [19]): inactive; inhibition (1321-N1 [5]): Active; Efficacy [6]: 52% |
| CCCCOc1nc(N)c2ncn(CC)c2n1 | 4% | – | – | – |
| Nc1ncnc2ncn(Cc3ccccc3)c12 | 11% | – | – | – |
| Nc1ccnc2[nH]cnc12 | – | 7.89 µM | 0.7 | – |
| Nc1nc(C#Cc2ccccc2)nc2c1ncn2[C@@H]1O[C@H](CO)[C@@H](O)[C@H]1O | 0% | – | – | – |
| CCCSc1nc2c(N)ncnc2[nH]1 | – | – | – | inhibition (Rattus norvegicus [4]): 0% |
| CCCCC#Cc1nc(N)c2ncn([C@@H]3O[C@H](CO)[C@@H](O)[C@H]3O)c2n1 | 5% | – | – | – |
| Nc1ncnc2[nH]c(/C=C/c3ccccc3)nc12 | – | 12.2 µM | 0.67 | – |
| Nc1ncnc2[nH]c(-c3ccccc3)nc12 | 16% | – | – | – |
| OCCNc1ncnc2[nH]cnc12 | – | 100 µM | 4 | inhibition (HEK293 [9]): 58% |
| CCn1cnc2c(NCCc3ccccc3)ncnc21 | 3% | – | – | – |
| Nc1ncnc2c1ncn2CC(N)C(=O)O (racemic) | – | 6.23 µM | 0.58 | – |
| Nc1ncnc2[nH]c(N3CCCC3)nc12 | – | > 100 µM | > 2.4 | inhibition (HEK293 [9]): 18% |
| Nc1ncnc2c1ncn2[C@H]1C[C@H](O)[C@@H](CO)O1 [DEOXYADENOSINE] | – | > 100 µM | > 9 | inhibition (HEK293 [9]): 29% |
| Nc1ncnc2c1ncn2C1CCCCC1 | -6% | – | – | – |
| CC(=O)Nc1ncnc2[nH]cnc12 | – | 0.515 µM | 0.18 | Ratio Ki (HEK293 [7]): 5.5; Activity (1321-N1 [19]): inactive; inhibition (1321-N1 [5]): Active; Efficacy [6]: 77% |
| Nc1ncnc2[nH]c(C#Cc3ccccc3)nc12 | – | – | – | inhibition (Rattus norvegicus [4]): 19% |
| Nc1ncnc2c1ncn2CCc1ccccn1 | – | 100 µM | > 22 | inhibition (HEK293 [9]): 58% |
| CCNc1ncnc2[nH]cnc12 | – | 100 µM | 6 | inhibition (HEK293 [9]): 59% |
